AI-2 QS mod: Vibrio harveyi AI-2 quorum sensing modulators, primary screen, JMH597 strain, luminescence/OD600 ratio; Vibrio harveyi JMH597 AI-2 luminescence/OD600 ratio, 9 h; stronger effect = lower value; strain lacks LuxN and CqsS sensors; 0 = neutral-control median; activity change, % at 7.5 µM; 300,000 compounds, 0.4% hits; AID 2094, 2009; in the data active = activity change below about -75%, passing the limit was not always enough; inconclusive = no clear call, values can overlap the other calls;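 note: luminescence divided by OD600 gain over 9 h not by final OD600 alone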
KLK7 zymogen act: proKLK7 zymogen activators, primary screen, biochemical, fluorescence intensity; Kallikrein-7 (Homo sapiens), P49862; purified proKLK7, EDANS-DABCYL substrate fluorescence; 100% is mature enzyme control, 0% vehicle; activation, % at 7 µM; 370,000 compounds, 0.9% hits; AID 652039, 2013;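 active = activation above the mean of all tested compounds plus 3 SD, computed per campaign excluding outliers beyond control limits, cut at about 13% in these data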
Target sequence (P49862 whole entry, looked up): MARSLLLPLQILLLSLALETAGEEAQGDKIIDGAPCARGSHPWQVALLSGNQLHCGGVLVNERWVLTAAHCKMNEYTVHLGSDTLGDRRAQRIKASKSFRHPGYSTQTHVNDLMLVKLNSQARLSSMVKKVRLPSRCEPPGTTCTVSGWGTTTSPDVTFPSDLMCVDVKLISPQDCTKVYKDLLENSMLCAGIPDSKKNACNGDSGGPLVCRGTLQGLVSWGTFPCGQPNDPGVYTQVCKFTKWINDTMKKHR
Wee1 degr inh: Wee1 degradation inhibitors, primary screen, cell-based, HeLa, Wee1K328M-luciferase, luminescence; Wee1-like protein kinase (Homo sapiens), P30291; HeLa Luc-Wee1K328M stability; 100% = proteasome inhibitor MG132 effect; reporter increase, % at 5 µM; 220,000 compounds, 1.2% hits;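 active = activation above the mean of all tested compounds plus 3 SD, set per screening run, cut at about 8.8% in these data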;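 note: cells exposed to compound for 20 h before luminescence read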
Runt-CBFb FRET: inhibitors of RUNX1 Runt–CBFb binding, primary screen, biochemical, FRET, Cerulean-Runt, Venus-CBFb, uHTS; Runt-related transcription factor 1 (Homo sapiens) + Core-binding factor subunit beta …; AID 1496, 2009; inhibition, % at 20 µM; 220,000 compounds, 0.46% hits; Cerulean-Runt/Venus-CBFb FRET ratio 530/480, 1 h;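 active = inhibition over about 50% at 20 µM in the single-dose screen, limit read from the data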
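Assay system: Cerulean-tagged RUNX1 Runt domain (FRET donor) fusion protein / Amount: 100 nM each of Venus-CBFb and Cerulean-Runt domain / Medium: Tris buffer pH 7.5 with salts and BSA / Also added: Venus-CBFb 100 nM / Schedule: 1 h complex formation plus 1 h compound treatment, room temperature / Signal: FRET fluorescence / Read-out: loss of energy transfer signal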
RanGTP-Imp inh: inhibitors of RanGTP-importin-beta interaction, primary screen, biochemical, FRET, CFP-Ran, YFP-importin-beta, homogeneous | inhibition, % (no concentration beside the values) | 300,000 compounds, 1.1% hits | cell-free CFP-Ran/YFP-importin-beta FRET ratio | AID 2216, 2009 | Ran GTPase (GTP-bound) - importin-beta complex;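 active = more than half of the replicate wells show a fall in the fluorescence ratio signal beyond about 16%, limit read from the data, passing the limit was not always enough; inconclusive = exactly half of the replicate wells pass the set limit; inactive = fewer than half of replicates pass the limit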
Runt-SMMHC FRET: inhibitors of RUNX1 Runt–CBFb-SMMHC binding, primary screen, biochemical, FRET, Cerulean-Runt, Venus-CBFb-SMMHC, uHTS | Cerulean-Runt/Venus-CBFb-SMMHC FRET ratio 530/480, 1 h | inhibition, % at 20 µM | 220,000 compounds, 0.74% hits;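 active = mean inhibition across duplicate retests at 20 µM reaching about 50%, limit read from the data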;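 note: inhibitors lower the FRET ratio by blocking Runt binding to CBFb-SMMHC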
A number is an active result; – = inactive; ? = inconclusive; · = no result shown. In the library only some 2.9% were active in any assay of this set; here they are far more common.

SMILES | AI-2 QS mod | KLK7 zymogen act | Wee1 degr inh | Runt-CBFb FRET | RanGTP-Imp inh | Runt-SMMHC FRET
Cc1nc2nc(C)c(NS(=O)(=O)c3ccc4c(c3)CCCC4)c(=O)n2[nH]1 | – | – | · | · | – | ·
O=C(Nc1nccs1)NC(C(F)(F)F)C(F)(F)F | – | – | – | – | – | –
C[C@H]1COc2cccc(N3CCCC3)c2S(=O)(=O)N1 | · | – | · | · | · | ·
COc1ccccc1CCn1cnc2c3cc(C)ccc3n(C)c2c1=O | – | – | – | – | – | –
N#Cc1cc2c(=O)n3ccccc3nc2n(CCN2CCOCC2)c1=O | · | · | · | 102.7 | · | 143.0
CCN1CCc2c(sc(NC(=O)c3ccc(S(=O)(=O)N(C)CC4CCCO4)cc3)c2C(N)=O)C1 (configuration not stated) | – | – | · | · | 48 | ·
COC(=O)C1(Cc2ccccc2)NC(c2ccc(F)cc2)C2C(=O)N(C)C(=O)C21 (configuration not stated) | – | – | – | – | – | –
O=C1C/C(=C\c2c(F)cccc2Cl)N2CCC1CC2 | – | – | – | – | 53 | –
CCOC(=O)/C=C/C(=O)Nc1nccs1 | -91 | – | – | – | – | –
CC(=O)N(Cc1ccccc1)c1nccs1 | · | – | · | · | · | ·
CC(C)Cc1nnc(NC(=O)CCC(=O)N2CCN(c3ccccc3F)CC2)s1 | – | – | · | · | 154 | ·
CC[C@H]1OC(=O)[C@H](C)[C@@H](O[C@H]2C[C@@](C)(OC)[C@@H](O)[C@H](C)O2)[C@H](C)[C@@H](O[C@@H]2O[C@H](C)C[C@H](N(C)C)[C@H]2O)[C@](C)(O)C[C@@H](C)CN(C)[C@H](C)[C@@H](O)[C@]1(C)O | – | – | · | · | ? | ·
OCCN1CCN(Cc2cc(Cl)c3cccnc3c2O)CC1 | – | – | – | – | 40 | –
Cc1cccn2c(=O)c3cc(C(=O)NC4CCS(=O)(=O)C4)n(Cc4ccccc4)c3nc12 (configuration not stated) | – | – | · | · | ? | ·
CCOC(=O)/C(=N/Nc1ccc(Cl)cc1)Sc1nnnn1-c1ccc(C)cc1 | – | – | 10.8 | – | – | –
COc1ccc(/C=C2/SC(=S)N(NS(=O)(=O)c3ccccc3)C2=O)cc1 | – | – | · | · | – | ·
CSC1=NCCN1S(=O)(=O)c1ccccc1 | – | – | – | – | – | –
CCCCOC(=O)Nc1ccc(N2CCCCC2)cc1 | – | – | 9.1 | – | – | –
C/C(=N\Nc1nc2ccccc2[nH]1)c1ccccn1 | -86.8 | – | · | · | – | ·
Cc1cc(O)ccc1Nc1nc2ccccc2nc1Nc1ccc(O)cc1C | – | – | – | – | 37 | ·
Cc1cccn2c(=O)c3cc(C(=O)NCCc4ccccc4)c(=N)n(CCCn4ccnc4)c3nc12 | – | – | – | – | 178 | 82
COc1ccc(C2c3cc(OC)c(OC)cc3CC3C(=O)OCC32)cc1OC (configuration not stated) | · | – | · | · | · | ·
CC1(C(=O)NS(=O)(=O)c2ccc(Cl)cc2)CCN1C(=O)CCc1ccccc1 (configuration not stated) | · | – | · | · | · | ·
CC(=O)c1cccc(NC(=O)CC2S/C(=N/N=C/c3ccccc3)NC2=O)c1 (configuration not stated) | – | – | – | – | – | –
CCC(=O)Nc1sc2c(c1C(=O)OC)CCN(Cc1ccccc1)C2 | – | – | · | · | 91.8 | ·
SMILES | AI-2 QS mod | KLK7 zymogen act | Wee1 degr inh | Runt-CBFb FRET | RanGTP-Imp inh | Runt-SMMHC FRET
c1ccc(CCN(Cc2ccccc2)Cc2nc(C3CC3)no2)cc1 | – | – | – | · | – | ·
N#Cc1c2c(c(NCCN3CCOCC3)n3c1nc1ccccc13)CCCC2 | – | – | – | 50 | 45 | 111
O=S(=O)(c1ccccc1)N1N=C(c2cccs2)CC1c1ccc(F)cc1 (configuration not stated) | – | – | – | – | – | –
O=c1cc(N2CCCC2)[nH]c(=O)n1-c1ccc(Cl)cc1 | – | – | – | – | 59 | –
C=CCOc1ccc(/C=C2\SC(=S)N(NS(=O)(=O)c3ccccc3)C2=O)cc1 | -86.2 | – | · | · | – | ·
CC(OC(=O)c1cc2c(ccc3ccccc32)oc1=O)c1nc2ccccc2s1 (configuration not stated) | – | – | – | – | 49 | 93
N=c1oc2cc(O)ccc2cc1C(=O)Nc1ccccn1 | · | · | – | – | · | 86.6
CC1(c2ccc(OC(F)F)cc2)NC(=O)N(/N=C/c2c(O)ccc3ccccc23)C1=O (configuration not stated) | – | – | – | – | – | 71.2
Cc1ccccc1Br | · | – | · | · | · | ·
COc1ccc2c(C)c(Cl)c(=O)oc2c1 | – | – | – | – | – | –
O=C(Nc1ccc(Nc2ccccc2)cc1)c1ccco1 | -96 | – | – | – | – | –
COc1ccc(N(CC(=O)NCc2ccccc2OC)S(=O)(=O)c2ccccc2[N+](=O)[O-])c(OC)c1 | – | – | – | – | – | –
CCCCC1(Br)C(=O)N(c2ccccc2)N(c2ccccc2)C1=O | · | – | · | · | · | ·
O=C(O)c1ccccc1NS(=O)(=O)c1ccc2c3c(cccc13)C(=O)N2 | – | – | – | – | – | –
COc1ccc(C=O)cc1COc1ccccc1F | – | – | – | – | – | –
CC(C)N(C)CCOC(=O)C1COc2ccccc2O1 (configuration not stated) | – | – | – | – | – | –
N=c1oc2ccc3ccccc3c2cc1C(N)=S | – | – | – | 118 | 76 | 92
CCN(CC)c1ccc2cc(-c3nc4ccccc4n3C)c(=O)oc2c1 | – | – | – | – | 126 | 61
CN1CCN(c2nc3ccccc3nc2C(C#N)C(=O)OC2CCCCC2)CC1 (configuration not stated) | – | – | – | – | 15.2 | –
CCC1c2ccccc2C(=O)C1C(N)=O (configuration not stated) | · | – | · | · | · | ·
